Results taken from ChEMBL document CHEMBL4052819 (2017).
≈ marks a conversion by molar mass, not a printed value. Calls of active or inactive are those of the source. No cut-off for these calls is given here. Non-standard residues stand in square brackets, D forms with d. Residues, ends and D or L forms follow the SMILES beside them. *: point of attachment. Decanoyl = CCCCCCCCCC(=O)*; Octanoyl = CCCCCCCC(=O)*; Dab = NCC[C@H](N)C(=O)O

Experiments:
Type in all cases: functional
Staphylococcus aureus [1] = assay: Bactericidal activity against methicillin-resistant Staphylococcus aureus ATCC 43300; conditions: read-out: MBC99.9
Method in brief: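 MBC taken at the end of the MIC test: 50 μL from each well without visible growth plated on tryptic soy agar. MBC = lowest concentration giving ≥99.9% reduction in viable cells relative to the initial inoculum. Three independent experiments, one replicate each.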

Klebsiella pneumoniae [2] = assay: Antibacterial activity against Klebsiella pneumoniae ATCC 13883 after 18 to 20 hrs by broth microdilution method
Staphylococcus aureus [3] = assay: Bactericidal activity against Staphylococcus aureus ATCC 29213; conditions: read-out: MBC99.9
Method in brief: (§1)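 MBC from MIC plates at end point: 50 μL from each well with no visible growth plated on tryptic soy agar and counted. MBC taken as lowest concentration giving ≥99.9% fall in viable count relative to initial inoculum. Three independent experiments, one replicate each.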

Staphylococcus aureus [4] = assay: Antibacterial activity against Staphylococcus aureus ATCC 29213 after 18 to 20 hrs in presence of 95% serum by broth microdilution method
Method in brief: (§2)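 Same microdilution with human serum as medium: compound 2-fold diluted in 100% serum, mixed 1:1 with 90% serum holding ~1.5 × 10^5 CFU/mL, giving 95% serum and final 0.5–64 μg/mL. MIC read as no visible growth after incubation as for the broth test.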

Pseudomonas aeruginosa [5] = assay: Bactericidal activity against Pseudomonas aeruginosa ATCC 27853 after 60 mins in presence of LPS
Method in brief: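 P. aeruginosa at ~10^6 CFU/mL in TSB with E. coli O111:B4 LPS (final 10, 25, 50 or 100 μg/mL), then compound at final 16 μg/mL. Incubated 37 °C, 200 rpm, 60 min; survivors counted on TSA. Three independent experiments, one replicate each.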

Enterococcus faecium [6] = assay: Bactericidal activity against Enterococcus faecium ATCC 19434; conditions: read-out: MBC99.9; method in brief: as §1
Pseudomonas aeruginosa [7] = assay: Bactericidal activity against Pseudomonas aeruginosa ATCC 27853; conditions: read-out: MBC99.9; method in brief: as §1
Pseudomonas aeruginosa [8] = assay: Antibacterial activity against Pseudomonas aeruginosa ATCC 27853 after 18 to 20 hrs by broth microdilution method
Method in brief: (§3)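 Broth microdilution in tryptic soy broth: 2-fold dilutions mixed 1:1 with ~1.5 × 10^5 CFU/mL inoculum, final 0.5–32 μg/mL; 37 °C, 18–20 h. MIC taken as lowest concentration giving no visible growth. At least three independent experiments, one replicate each.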

Acinetobacter baumannii [9] = assay: Bactericidal activity against Acinetobacter baumannii ATCC 19606; conditions: ATCC 19606 = CIP 70.34 = JCM 6841, read-out: MBC99.9; method in brief: as §1
Staphylococcus aureus [10] = assay: Antibacterial activity against Staphylococcus aureus ATCC 29213 after 18 to 20 hrs by broth microdilution method; method in brief: as §3
Klebsiella pneumoniae [11] = assay: Bactericidal activity against Klebsiella pneumoniae ATCC 13883; conditions: read-out: MBC99.9; method in brief: as §1
Staphylococcus aureus [12] = assay: Antibacterial activity against methicillin-resistant Staphylococcus aureus LAC
Escherichia coli [13] = assay: Antibacterial activity against Escherichia coli ATCC 25922 after 18 to 20 hrs by broth microdilution method; method in brief: as §3
Staphylococcus aureus [14] = assay: Antibacterial activity against methicillin-resistant Staphylococcus aureus ATCC 43300 after 18 to 20 hrs by broth microdilution method
Method in brief: (§4)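 Broth microdilution in tryptic soy broth: 2-fold dilutions mixed 1:1 with ~1.5 × 10^5 CFU/mL bacterial suspension in TSB, final 0.5–32 μg/mL, 37 °C for 18–20 h. MIC = lowest concentration with no visible growth. At least three independent experiments, one replicate each.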

Acinetobacter baumannii [15] = assay: Antibacterial activity against Acinetobacter baumannii ATCC 19606 after 18 to 20 hrs by broth microdilution method; conditions: ATCC 19606 = CIP 70.34 = JCM 6841
Escherichia coli [16] = assay: Antibacterial activity against Escherichia coli ATCC 25922 after 18 to 20 hrs in presence of 95% serum by broth microdilution method; method in brief: as §2
Enterococcus faecium [17] = assay: Antibacterial activity against Enterococcus faecium ATCC 19434 after 18 to 20 hrs by broth microdilution method; method in brief: as §3
Staphylococcus aureus [18] = assay: Antibiofilm activity against methicillin-resistant Staphylococcus aureus LAC established catheter-associated biofilm model after 72 hrs
Escherichia coli [19] = assay: Bactericidal activity against Escherichia coli ATCC 25922; conditions: read-out: MBC99.9; method in brief: as §1
Escherichia coli [20] = assay: Antibacterial activity against polymyxin-resistant Escherichia coli UAMS-ECPR1 after 18 to 20 hrs by broth microdilution method; method in brief: as §4
Escherichia coli [21] = assay: Antibacterial activity against polymyxin-resistant Escherichia coli UAMS-ECPR2 after 18 to 20 hrs by broth microdilution method; method in brief: as §4
Escherichia coli [22] = assay: Antibacterial activity against polymyxin-resistant Escherichia coli AR 0494 expressing mcr1 after 18 to 20 hrs by broth microdilution method; method in brief: as §4
Klebsiella pneumoniae [23] = assay: Antibacterial activity against polymyxin-resistant Klebsiella pneumoniae UAMS-KPPR1 after 18 to 20 hrs by broth microdilution method
Klebsiella pneumoniae [24] = assay: Antibacterial activity against polymyxin-resistant Klebsiella pneumoniae UAMS-KPPR3 after 18 to 20 hrs by broth microdilution method
Escherichia coli [25] = assay: Antibacterial activity against Escherichia coli ATCC 25922 in presence of 100% serum measured immediately post compound addition in serum by broth microdilution method
Method in brief: (§5)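 Serum stability: compound added to 100% human serum at final 64 μg/mL, held at 37 °C, sampled at 0, 6, 12 and 24 h. […] Residual activity compared with untreated control.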

Escherichia coli [26] = assay: Antibacterial activity against Escherichia coli ATCC 25922 in presence of 100% serum after 24 hrs by broth microdilution method; conditions: ATCC 25922, 24 h; method in brief: as §5
Escherichia coli [27] = assay: Antibacterial activity against Escherichia coli ATCC 25922 in presence of 100% serum after 12 hrs by broth microdilution method; conditions: ATCC 25922, 12 h; method in brief: as §5
Escherichia coli [28] = assay: Antibacterial activity against Escherichia coli ATCC 25922 in presence of 100% serum after 6 hrs by broth microdilution method; conditions: ATCC 25922, 6 h; method in brief: as §5
Staphylococcus aureus [29] = assay: Antibiofilm activity against methicillin-resistant Staphylococcus aureus LAC established catheter-associated biofilm model at 20 times MIC after 72 hrs relative to control

Molecule: CCCCCCCCCC(=O)N[C@@H](CCN)C(=O)N[C@H](C(=O)N[C@@H](CCN)C(=O)N[C@H](Cc1ccccc1)C(=O)N[C@@H](CC(C)C)C(=O)N[C@@H](CCN)C(=O)N[C@@H](C(=O)N[C@@H](CC(C)C)C(=O)N[C@@H](CO)C(N)=O)C(C)C)[C@@H](C)CC (Decanoyl-[Dab]I[Dab][dF]L[Dab][dV]LS-NH2)
- MBC (Staphylococcus aureus [1]): 2 to 4 µg/mL (≈ 1.75 to 3.49 µM)
- MIC (Klebsiella pneumoniae [2]): 2 to 4 µg/mL (≈ 1.75 to 3.49 µM)
- MBC (Staphylococcus aureus [3]): 4 to 8 µg/mL (≈ 3.49 to 6.99 µM)
- MIC (Staphylococcus aureus [4]): 16 µg/mL
- Activity (Pseudomonas aeruginosa [5]): inactive
- MBC (Enterococcus faecium [6]): 2 to 4 µg/mL (≈ 1.75 to 3.49 µM)
- MBC (Pseudomonas aeruginosa [7]): 2 to 4 µg/mL (≈ 1.75 to 3.49 µM)
- MIC (Pseudomonas aeruginosa [8]): 1 to 2 µg/mL (≈ 0.874 to 1.75 µM)
- MBC (Acinetobacter baumannii [9]): 0.5 to 2 µg/mL (≈ 0.437 to 1.75 µM)
- MIC (Staphylococcus aureus [10]): 2 to 4 µg/mL (≈ 1.75 to 3.49 µM)
- MBC (Klebsiella pneumoniae [11]): 4 to 8 µg/mL (≈ 3.49 to 6.99 µM)
- Activity (Staphylococcus aureus [12]): Active
- MIC (Escherichia coli [13]): 2 to 8 µg/mL (≈ 1.75 to 6.99 µM)
- MIC (Staphylococcus aureus [14]): 2 to 4 µg/mL (≈ 1.75 to 3.49 µM)
- MIC (Acinetobacter baumannii [15]): 0.5 to 2 µg/mL (≈ 0.437 to 1.75 µM)
- MIC (Escherichia coli [16]): 32 µg/mL
- MIC (Enterococcus faecium [17]): 2 µg/mL (≈ 1.75 µM)
- Activity (Staphylococcus aureus [18]): inactive
- MBC (Escherichia coli [19]): 8 µg/mL (≈ 6.99 µM)

Molecule: POLYMYXIN B
- MIC (Escherichia coli [20]): 32 µg/mL
- MIC (Escherichia coli [21]): 32 µg/mL
- MIC (Escherichia coli [22]): 2 to 8 µg/mL
- MIC (Klebsiella pneumoniae [23]): > 32 µg/mL
- MIC (Klebsiella pneumoniae [24]): > 32 µg/mL

Molecule: CCCCCCCC(=O)N[C@@H](CCN)C(=O)N[C@H](C(=O)N[C@@H](CCN)C(=O)N[C@H](Cc1ccccc1)C(=O)N[C@@H](CC(C)C)C(=O)N[C@@H](CCN)C(=O)N[C@@H](C(=O)N[C@@H](CC(C)C)C(=O)N[C@@H](CO)C(N)=O)C(C)C)[C@@H](C)CC (Octanoyl-[Dab]I[Dab][dF]L[Dab][dV]LS-NH2)
- MBC (Staphylococcus aureus [1]): 8 to 32 µg/mL (≈ 7.17 to 28.7 µM)
- MIC (Klebsiella pneumoniae [2]): 8 to 16 µg/mL (≈ 7.17 to 14.3 µM)
- MBC (Staphylococcus aureus [3]): 16 µg/mL (≈ 14.3 µM)
- MIC (Staphylococcus aureus [4]): 16 to 32 µg/mL
- Activity (Pseudomonas aeruginosa [5]): inactive
- MBC (Enterococcus faecium [6]): 16 to 32 µg/mL (≈ 14.3 to 28.7 µM)
- MIC (Escherichia coli [25]): 8 µg/mL
- MBC (Pseudomonas aeruginosa [7]): 8 to 16 µg/mL (≈ 7.17 to 14.3 µM)
- MIC (Pseudomonas aeruginosa [8]): 2 µg/mL (≈ 1.79 µM)
- MBC (Acinetobacter baumannii [9]): 16 to 32 µg/mL (≈ 14.3 to 28.7 µM)
- MIC (Staphylococcus aureus [10]): 8 to 16 µg/mL (≈ 7.17 to 14.3 µM)
- MIC (Escherichia coli [26]): 8 µg/mL
- MBC (Klebsiella pneumoniae [11]): 8 to 16 µg/mL (≈ 7.17 to 14.3 µM)
- MIC (Escherichia coli [13]): 2 to 4 µg/mL (≈ 1.79 to 3.58 µM)
- MIC (Staphylococcus aureus [14]): 8 to 16 µg/mL (≈ 7.17 to 14.3 µM)
- MIC (Acinetobacter baumannii [15]): 16 µg/mL (≈ 14.3 µM)
- MIC (Escherichia coli [16]): 8 µg/mL
- MIC (Escherichia coli [27]): 8 µg/mL
- MIC (Enterococcus faecium [17]): 16 µg/mL (≈ 14.3 µM)
- MIC (Escherichia coli [28]): 8 µg/mL
- MBC (Escherichia coli [19]): 16 µg/mL (≈ 14.3 µM)

Molecule: CCO/N=C(\C(=O)N[C@@H]1C(=O)N2C(C(=O)[O-])=C(Sc3nc(-c4cc[n+](C)cc4)cs3)CS[C@H]12)c1nsc(NP(=O)(O)O)n1
- Activity (Staphylococcus aureus [29]): inactive
